According to ChEMBL document CHEMBL2016503, “Design and synthesis of 4-O-methylhonokiol analogs as inhibitors of cyclooxygenase-2 (COX-2) and PGF₁ production” (Bioorg Med Chem, 2012):

What was measured:
RAW264.7 [1] = test: Inhibition of LPS-induced NO production in mouse RAW264.7 cells after 24 hrs by Griess assay; assay type: functional, cell-based; details: RAW264.7, 24 h
How it was run: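 RAW264.7 macrophages were grown in DMEM with heat-inactivated 10% FBS, penicillin and streptomycin at 37 °C under 5% CO₂. Cells were stimulated with LPS for 24 h with or without compound. Culture medium was mixed with an equal volume of 0.05% sulfanilamide and 0.05% N-(1-naphthyl)ethylenediamine, and absorbance was read at 540 nm. Nitrite was quantified against a sodium nitrite standard curve.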

[2] = molecular target: T1, Prostaglandin G/H synthase 2 (Homo sapiens) (UniProt P35354); details: at 100 nM;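 also: recombinant enzyme with arachidonic acid substrate, compound preincubated 10 min before substrate, product read by EIA after 2 min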
T1 sequence (whole entry): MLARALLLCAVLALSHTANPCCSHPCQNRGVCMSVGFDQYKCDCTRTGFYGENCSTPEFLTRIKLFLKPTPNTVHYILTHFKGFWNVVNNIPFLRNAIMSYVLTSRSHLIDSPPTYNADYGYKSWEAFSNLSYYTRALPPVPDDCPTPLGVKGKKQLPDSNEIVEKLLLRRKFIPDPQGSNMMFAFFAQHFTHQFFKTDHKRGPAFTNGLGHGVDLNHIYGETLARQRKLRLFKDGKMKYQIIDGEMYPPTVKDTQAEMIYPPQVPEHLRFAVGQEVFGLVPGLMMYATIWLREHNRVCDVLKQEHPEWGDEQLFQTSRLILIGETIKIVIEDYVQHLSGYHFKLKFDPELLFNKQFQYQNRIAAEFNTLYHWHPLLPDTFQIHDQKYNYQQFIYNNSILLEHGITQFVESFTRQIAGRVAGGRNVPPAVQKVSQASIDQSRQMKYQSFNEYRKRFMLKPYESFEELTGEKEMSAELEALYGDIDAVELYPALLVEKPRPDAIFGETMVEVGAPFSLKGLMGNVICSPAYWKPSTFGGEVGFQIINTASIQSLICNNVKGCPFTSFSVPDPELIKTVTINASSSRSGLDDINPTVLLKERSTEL

RAW264.7 [3] = test: Cytotoxicity against mouse RAW264.7 cells assessed as cell viability by propidium iodide staining based FACS-flow cytometry
How it was run: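 RAW264.7 macrophages were grown in DMEM with heat-inactivated 10% FBS, penicillin and streptomycin at 37 °C under 5% CO₂. Viability was assessed by propidium iodide nuclear staining at 1 µg/ml, followed by flow cytometry. PI-stained cells were counted as dead.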

SMILES | IC50 (RAW264.7 [1]) [µM] | inhibition [2] [%] | IC50 (RAW264.7 [3]) [µM]
C=CCc1cc(Br)c(O)c(-c2ccc(OC)c(CC=C)c2)c1 | 28 | 52 | 33
C=CCNC(=O)Oc1ccc(CC=C)cc1-c1ccc(OC)c(CC=C)c1 | > 100 | 48 | > 100
C=CCc1ccc(OC(=O)N(C)Cc2ccccc2)c(-c2ccc(OC)c(CC=C)c2)c1 | 33 | 63 | 44
Cc1ccc(-c2cc(C(F)(F)F)nn2-c2ccc(S(N)(=O)=O)cc2)cc1 [CELECOXIB] | 12.1 | – | 11.1
CCCc1ccc(O)c(-c2cn(CC3CCC3)nn2)c1 | 33 | 33 | > 50
C=CCc1ccc(OC(C)C)c(-c2ccc(OC)c(CC=C)c2)c1 | 78 | 23 | > 100
C=CCc1ccc(OC)c(-c2ccc(OC)c(CC=C)c2)c1 | 40 | 46 | > 100
COc1ccc(-c2cc(CC3CO3)ccc2O)cc1CC1CO1 (configuration not stated) | 24 | 58 | 64
COc1ccc(-c2cc(CC=C(C)C)ccc2O)cc1CC=C(C)C | 13 | 41 | 15
C=CCc1cc(Cl)c(O)c(-c2ccc(OC)c(CC=C)c2)c1 | 40 | – | 81
CCCc1ccc(O)c(-c2ccc(OC)c(CCC)c2)c1 | 11 | 46 | 13

Further lines, with some results ahead:

IC50 (RAW264.7 [1]) [µM] | inhibition [2] [%] | SMILES | IC50 (RAW264.7 [3]) [µM]
63 | 35 | CCCc1cc(-c2cc(Br)ccc2O)no1 | 63
24 | 39 | C=CCc1ccc(OC(C)=O)c(-c2ccc(OC)c(CC=C)c2)c1 | 29
41 | – | C=CCc1ccc(O)c(-c2ccc(OC)c(CCCO)c2)c1 | 53
18 | 57 | C=CCc1ccc(O)c(-c2ccc(OC)c(CC=C)c2)c1 [METHYLHONOKIOL] | 27
> 50 | 22 | C=CCn1cc(-c2cc(CCC)ccc2O)nn1 | > 50
> 100 | 65 | C=CCc1ccc(OC(=O)NCc2ccccc2)c(-c2ccc(OC)c(CC=C)c2)c1 | > 100
36 | 38 | C=CCc1ccc(O)c(-c2cc(CO)on2)c1 | > 50
61 | 39 | C=CCc1ccc(O)c(-c2cc(CCC)on2)c1 | 81
> 100 | 44 | C=CCc1ccc(OCC=C(C)C)c(-c2ccc(OC)c(CC=C)c2)c1 | > 100
